Laboratory results: ChEMBL document CHEMBL4665743, “Labdane-Type Diterpenes from the Aerial Parts of Rydingia persica: Their Absolute Configurations and Protective Effects on LPS-Induced Inflammation in Keratinocytes” (2020)

Key:
Type in all cases: functional
HaCaT [1] = experiment: Anti-inflammatory activity in human HaCaT cells assessed as inhibition of LPS-induced nitrotyrosine production at 25 uM after 24 hrs by FACS analysis relative to LPS alone
Procedure, shortened: (§1)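 Cells were HaCaT seeded at 5 × 10^3 cells/well and pretreated with compound 1 h, then exposed to LPS (5 μg/mL) for 24 h. They were collected, PBS-washed, fixed 20 min and permeabilized 30 min, then stained 1 h with anti-nitrotyrosine antibody plus fluorescent secondary. Fluorescence was read by flow cytometry and expressed as % inhibition vs LPS alone. Mean ± SEM, n = 3.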

HaCaT [2] = experiment: Anti-inflammatory activity in human HaCaT cells assessed as inhibition of LPS-induced nitrotyrosine production at 50 uM after 24 hrs by FACS analysis relative to LPS alone; procedure, shortened: as §1
HaCaT [3] = experiment: Anti-inflammatory activity in human HaCaT cells assessed as inhibition of LPS-induced claudin-1 expression at 25 uM after 24 hrs by FACS analysis (rvb = 31.19 +/- 0.77)
HaCaT [4] = experiment: Anti-inflammatory activity in human HaCaT cells assessed as inhibition of LPS-induced TNF-alpha production at 50 uM after 24 hrs by ELISA relative to LPS alone
Procedure, shortened: (§2)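 HaCaT keratinocytes (DMEM, 4 g/L glucose, 10% FBS, 1% pen-strep) seeded 5 × 10^3 cells/well and allowed to adhere 24 h. Compounds added for 1 h alone, then with E. coli LPS (5 μg/mL) for 24 h. IL-6 or TNF-α measured in supernatants by ELISA (pg/mL) and expressed as % inhibition vs LPS alone. Indomethacin 10 μM served as reference. Mean ± SEM, n = 3.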

HaCaT [5] = experiment: Anti-inflammatory activity in human HaCaT cells assessed as inhibition of LPS-induced IL-6 production at 50 uM after 24 hrs by ELISA relative to LPS alone; procedure, shortened: as §2
HaCaT [6] = experiment: Anti-inflammatory activity in human HaCaT cells assessed as inhibition of LPS-induced occluding expression at 50 uM after 24 hrs by FACS analysis (rvb = 30.17 +/- 5.98)
HaCaT [7] = experiment: Anti-inflammatory activity in human HaCaT cells assessed as inhibition of LPS-induced TNF-alpha production at 25 uM after 24 hrs by ELISA relative to LPS alone; procedure, shortened: as §2
HaCaT [8] = experiment: Anti-inflammatory activity in human HaCaT cells assessed as inhibition of LPS-induced claudin-1 expression at 12.5 uM after 24 hrs by FACS analysis (rvb = 31.19 +/- 0.77)
HaCaT [9] = experiment: Anti-inflammatory activity in human HaCaT cells assessed as inhibition of LPS-induced IL-6 production at 12.5 uM after 24 hrs by ELISA relative to LPS alone; procedure, shortened: as §2
HaCaT [10] = experiment: Anti-inflammatory activity in human HaCaT cells assessed as inhibition of LPS-induced IL-6 production at 25 uM after 24 hrs by ELISA relative to LPS alone; procedure, shortened: as §2
HaCaT [11] = experiment: Anti-inflammatory activity in human HaCaT cells assessed as inhibition of LPS-induced occluding expression at 25 uM after 24 hrs by FACS analysis (rvb = 30.17 +/- 5.98)
HaCaT [12] = experiment: Anti-inflammatory activity in human HaCaT cells assessed as inhibition of LPS-induced claudin-1 expression at 50 uM after 24 hrs by FACS analysis (rvb = 31.19 +/- 0.77)
HaCaT [13] = experiment: Anti-inflammatory activity in human HaCaT cells assessed as inhibition of LPS-induced TNF-alpha production at 12.5 uM after 24 hrs by ELISA relative to LPS alone; procedure, shortened: as §2
HaCaT [14] = experiment: Anti-inflammatory activity in human HaCaT cells assessed as inhibition of LPS-induced nitrotyrosine production at 12.5 uM after 24 hrs by FACS analysis relative to LPS alone; procedure, shortened: as §1
HaCaT [15] = experiment: Anti-inflammatory activity in human HaCaT cells assessed as inhibition of LPS-induced occluding expression at 12.5 uM after 24 hrs by FACS analysis (rvb = 30.17 +/- 5.98)
HaCaT [16] = experiment: Anti-inflammatory activity in human HaCaT cells assessed as inhibition of LPS-induced TNF-alpha production at 10 uM after 24 hrs by ELISA relative to LPS alone; procedure, shortened: as §2
HaCaT [17] = experiment: Anti-inflammatory activity in human HaCaT cells assessed as inhibition of LPS-induced IL-6 production at 10 uM after 24 hrs by ELISA relative to LPS alone; procedure, shortened: as §2

Row | SMILES | inhibition at 25 µM (HaCaT [1]) [%] | inhibition at 50 µM (HaCaT [2]) [%] | Flu intensity (HaCaT [3]) | inhibition at 50 µM (HaCaT [4]) [%] | inhibition at 50 µM (HaCaT [5]) [%] | Flu intensity (HaCaT [6]) | inhibition at 25 µM (HaCaT [7]) [%] | Flu intensity (HaCaT [8]) | inhibition at 12.5 µM (HaCaT [9]) [%] | inhibition at 25 µM (HaCaT [10]) [%] | Flu intensity (HaCaT [11]) | Flu intensity (HaCaT [12]) | inhibition at 12.5 µM (HaCaT [13]) [%] | inhibition at 12.5 µM (HaCaT [14]) [%] | Flu intensity (HaCaT [15]) | inhibition at 10 µM (HaCaT [16]) [%] | inhibition at 10 µM (HaCaT [17]) [%]
1 | CC1=C(CCC2=CC(O)OC2=O)[C@@]2(C)CC[C@@H](O)C(C)(C)[C@@H]2CC1=O (some centres not stated) | 37 | 58.7 | 13.14 | 73.5 | 76 | 25.71 | 70.5 | 5.01 | 56 | 70.5 | 13.83 | 22.83 | 68 | 30 | 10.27 |  | 
2 | CC1=C(CCc2ccoc2)[C@@]2(C)CC[C@@H](O)C(C)(C)[C@@H]2[C@H](O)C1=O | 40 | 56 | 23.72 | 68 | 81 | 31.92 | 68 | 12.24 | 65.5 | 69 | 21.1 | 34.97 | 39.5 | 5 | 18.52 |  | 
3 | CC(=O)O[C@@H]1CC[C@@]2(C)[C@@H](C(=O)[C@H](O)[C@@H](C)[C@]2(O)CCc2ccoc2)C1(C)C | 42.7 | 56.3 | 16.35 | 68 | 80.5 | 22.88 | 62 | 14.96 | 73.5 | 77 | 16.06 | 26.08 | 15.6 | 9 | 10.89 |  | 
4 | C[C@@H]1C(=O)C[C@H]2C(C)(C)[C@H](O)CC[C@]2(C)[C@@]1(O)CCc1ccoc1 | 30.5 | 46.3 | 30.04 | 65 | 69.5 | 32.27 | 62.5 | 19.29 | 48 | 64.5 | 24.34 | 36.5 | 37 | 6.33 | 17.8 |  | 
5 | CO[C@@H]1C[C@@]2(CC[C@@]3(O2)[C@H](C)C(=O)C[C@H]2C(C)(C)[C@H](O)CC[C@@]23C)C(=O)O1 | 40 | 57.5 | 24.86 | 56.5 | 76.5 | 25.11 | 50.5 | 8.09 | 75 | 75.5 | 18.73 | 32.36 | 41.5 | 14.3 | 9.09 |  | 
6 | CO[C@@H]1C[C@]2(CC[C@@]3(O2)[C@H](C)C(=O)C[C@H]2C(C)(C)[C@H](O)CC[C@@]23C)CO1 | 21 | 39.3 | 22.52 | 68 | 76.5 | 24.77 | 62.5 | 13.55 | 63 | 71.5 | 18.59 | 33.58 | 44 | 0 | 8.82 |  | 
7 | CC(=O)OC[C@@]1(C)[C@H](O)CC[C@]2(C)C(CCC3=CC(O)OC3=O)=C(C)C(=O)C[C@@H]12 (some centres not stated) | 43 | 61.7 | 20.73 | 56.5 | 73.5 | 32.25 | 47.5 | 14.41 | 44.5 | 49.5 | 21.77 | 34.13 | 35 | 3.67 | 12.54 |  | 
8 | CO[C@H]1C[C@]2(CC[C@@]3(O2)[C@H](C)C(=O)[C@@H](O)[C@H]2C(C)(C)[C@H](O)CC[C@@]23C)CO1 | 15 | 38 | 22.27 | 65 | 78 | 35.8 | 55 | 14.39 | 38.5 | 68.5 | 23.48 | 31.45 | 44 | 0 | 18.89 |  | 
9 | COC1C=C(CCC2=C(C)C(=O)C[C@H]3C(C)(C)[C@H](O)CC[C@]23C)C(=O)O1 (some centres not stated) | 29.5 | 59.3 | 20.46 | 72 | 74.5 | 34.73 | 68 | 16.74 | 65.5 | 74 | 22.64 | 27.21 | 52 | 0.5 | 18.46 |  | 
10 | CC(=O)OC[C@@]1(C)[C@H](O)CC[C@]2(C)C(CCc3ccoc3)=C(C)C(=O)C[C@@H]12 | 44 | 58.3 | 14.18 | 44 | 73.5 | 31.34 | 25 | 6.86 | 66.5 | 67 | 19.18 | 17.12 | 0 | 0 | 13.27 |  | 
11 | COc1ccc2c(c1)c(CC(=O)O)c(C)n2C(=O)c1ccc(Cl)cc1 [INDOMETHACIN] |  |  |  |  |  |  |  |  |  |  |  |  |  |  |  | 77 | 88.5
